Results from PubChem BioAssay.
Results filed as inconclusive are left out. Active and inactive are the calls of the source.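 The calls were made as follows, unless noted: active = viability increase at or above a cutoff of the median across tested compounds plus 3 SD (cut at about 8.5% in these data, passing the limit was not always enough); inconclusive = some gains above the cutoff, reason not given; inactive = the rest.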

What was measured:
[1] = OD615 S. cerevisiae growth inhibition, permissive medium, pilot counter-assay, permissive growth control for S. cerevisiae lifespan shortening project (AID 705;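 active = growth inhibition above 25% in both replicates, a cutoff set 3 SD above the mean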); conditions: OD615, 24 h, at 10 µM, stronger effect = higher value
Procedure, shortened: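 System – S. cerevisiae with engineered DeaD lifespan system · Buffer or medium – SC raffinose/galactose permissive medium · Schedule – cells pre-grown 4 h, then 24 h compound exposure, 30 °C humidified · Technique – culture turbidity as optical density at 615 nm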

[2] = Restrictive medium S. cerevisiae growth inhibition, OD615, pilot screen of yeast lifespan reduction project, restrictive growth control (AID 706;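 active = growth inhibition above a set limit, 3 SD over mean compound inhibition, in both replicates, cut at about 43% in these data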;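 also: modified DeaD lifespan yeast strain shifted to restrictive glucose medium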); conditions: OD615, 48 h, at 10 µM, stronger effect = higher value
Procedure, shortened: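 Material: engineered S. cerevisiae DeaD strain / Medium: glucose-based CSMM-D restrictive medium / Compound: single dose of 10 µM compound final, 0.25% DMSO / Timing: 4 h pre-incubation, 48 h exposure at 30 °C / Technique: OD615 absorbance reading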

[3] = viability gain of MRP-1-high H69AR cells under doxorubicin, pilot screen, MRP-1 activator project, CellTiter-Glo, duplicate (AID 807); conditions: H69AR viability with doxorubicin, CellTiter-Glo luminescence; at 10 µM; stronger effect = higher value;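 also: compound pretreatment 18-22 h then 72 h combined with doxorubicin; 0% = doxorubicin alone and 100% = vehicle without doxorubicin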
[4] = growth suppression of beta-catenin knockout HCT116, pilot screen, human colon tumor cells (AID 823;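 active = cell viability at or below a set limit in both duplicate runs, the limit being the all-compound median minus 4 SD, cut at about 23% in these data, passing the limit was not always enough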;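 also: 0% = wells killed by 20 µM Hyamine and 100% = untreated DMSO cell wells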); conditions: CellTiter-Glo, 60 h, at 10 µM, stronger effect = lower value
[5] = growth suppression of PTEN-deleted HCT116, pilot screen, cell-based, HCT116 clonal line, CellTiter-Glo (AID 824;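 active = viability at or below 27.92% in each of two runs, the all-compound median minus 4 SD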;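 also: 0% = 20 µM Hyamine control and 100% = vehicle cell control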); conditions: 60 h, at 10 µM, stronger effect = lower value
[6] = inhibitors of the yeast RAM network, pilot screen, dse1pr::URA3 reporter, 5-FOA selection (AID 869;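 active = inhibition over a set limit, the all-compound mean plus 3 SD, in both replicate runs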;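 also: 0% = DMSO wells with no growth and 100% = 10 µM 1-NA-PP1 with full growth; RAM network block rescues cells from 5-FOA so hits raise OD615 growth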); conditions: S. cerevisiae dse1pr::URA3 5-FOA growth, OD615, 2 d; at 10 µM; stronger effect = higher value; strain carries analog-sensitive mutant Cbk1 kinase
[7] = RAM signaling pathway blockade in yeast – S. cerevisiae, Pdr1DBD-CYC8 efflux-inhibited sensitized strain, primary screen (AID 1298;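 active = RAM network inhibition above 8.4% in each of two replicates, 3 SD over the compound average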;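 also: 0% = DMSO untreated cells without growth and 100% = 10 µM 1-NA-PP1 full growth; higher means more yeast growth rescued from 5-FOA killing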); conditions: S. cerevisiae cbk1-as DSE1-URA3 strain, 5-FOA growth OD615, 2 d; at 50 µM; stronger effect = higher value

COc1ccc(C2C(C#N)=C(N)Oc3n[nH]c(C)c32)cc1Cn1nnc2ccccc21 (configuration not stated)
inactive: growth inhibition [1] 2.33% | growth inhibition [2] -0.6% | viability increase [3] -5.95% | viability [4] 75.7% | viability [5] 77.9% | inhibition [6] 1.26% | RAM network inhibition [7] 7.2%

COc1ccc(N2CSC3=C(C#N)C(c4cccc(OC)c4OC)CC(=O)N3C2)cc1 (configuration not stated)
inactive: growth inhibition [1] -1.74% | growth inhibition [2] 26.5% | viability increase [3] -4.01% | viability [4] 95.6% | viability [5] 92.6% | inhibition [6] 1.48% | RAM network inhibition [7] 3.83%

CC1(C)CC2(CC(C)(C)N1)OC(=O)N1CCc3ccccc3C12C (configuration not stated)
inactive: growth inhibition [1] -4.17% | growth inhibition [2] -7.5% | viability increase [3] -1.65% | viability [4] 106% | viability [5] 97.9% | inhibition [6] 2.3% | RAM network inhibition [7] 6.97%

CNC(=O)c1c(NC(=O)c2nc3ccccc3s2)sc2c1CCC2
inactive: growth inhibition [1] 1.6% | growth inhibition [2] -6.17% | viability increase [3] -3.81% | viability [4] 67.5% | viability [5] 61% | inhibition [6] 0.625% | RAM network inhibition [7] 5.05%

COc1ccccc1NC(=O)Cn1cnc2c(oc3ccccc32)c1=O
inactive: growth inhibition [1] -11.8% | growth inhibition [2] -11.6% | viability increase [3] -1.93% | viability [4] 107% | viability [5] 100% | inhibition [6] 1.6% | RAM network inhibition [7] -1.27%

COc1ccc(OC)c(CCNC(=O)C2CCN(c3nnc(-n4cccc4)s3)CC2)c1
inactive: growth inhibition [1] -7.79% | growth inhibition [2] -20.5% | viability increase [3] -4.48% | viability [4] 85.2% | viability [5] 81.9% | inhibition [6] 4.26% | RAM network inhibition [7] 7.35%

CCOC(=O)c1nnn(-c2nonc2N)c1COc1ccccc1
inactive: growth inhibition [1] -15.7% | growth inhibition [2] -5.9% | viability increase [3] -2.43% | viability [4] 89.5% | viability [5] 87.4% | inhibition [6] 0.05% | RAM network inhibition [7] 3.66%

O=C(CSc1oc(-c2ccco2)nc1S(=O)(=O)c1ccc(Cl)cc1)NCC1CCCO1 (configuration not stated)
inactive: growth inhibition [1] 1.39% | growth inhibition [2] 2.77% | viability increase [3] -1.13% | viability [4] 96.9% | viability [5] 95.1% | inhibition [6] -0.09% | RAM network inhibition [7] 1.57%

O=C(NCc1ccco1)C1CCN(c2nnc(-n3cccc3)s2)CC1
inactive: growth inhibition [1] 3.71% | growth inhibition [2] -3.18% | viability increase [3] -3.76% | viability [4] 97.2% | viability [5] 95.8% | inhibition [6] 0.985% | RAM network inhibition [7] 5.26%

Cc1cc(C)nc(NS(=O)(=O)c2ccc(NC(=O)C3CC(=O)N(c4ccccc4)C3)cc2)n1 (configuration not stated)
inactive: growth inhibition [1] -4.82% | growth inhibition [2] 7.38% | viability increase [3] 1.33% | viability [4] 104% | viability [5] 100% | inhibition [6] 1.81% | RAM network inhibition [7] 3.68%

O=C1c2ccccc2-c2nc3ncnn3c(-c3ccccc3Cl)c21
inactive: growth inhibition [1] -6.53% | growth inhibition [2] -0.65% | viability increase [3] -3.38% | viability [4] 83.3% | viability [5] 76.9% | inhibition [6] 0.39% | RAM network inhibition [7] 0.58%

O=C(NCCCN1CCCCC1)C1(S(=O)(=O)c2ccc(Cl)cc2)CC1
inactive: growth inhibition [1] -12.4% | growth inhibition [2] -14% | viability increase [3] -1.07% | viability [4] 103% | viability [5] 97.2% | inhibition [6] 1.6% | RAM network inhibition [7] 2.82%

Cc1cc(NC(=O)CC(CN(C)S(=O)(=O)c2ccccc2)c2ccccc2)no1 (configuration not stated)
inactive: growth inhibition [1] -7.79% | growth inhibition [2] -20.5% | viability increase [3] -4.04% | viability [4] 89.7% | viability [5] 81.3% | inhibition [6] 1.59% | RAM network inhibition [7] 3.14%

c1cn(CCCNc2ncnc3nc[nH]c23)cn1
inactive: growth inhibition [1] -7.59% | growth inhibition [2] -16.1% | viability increase [3] -1.91% | viability [4] 111% | viability [5] 96.2% | inhibition [6] 0.895% | RAM network inhibition [7] 2.98%

CCCOC(=O)c1cccc(NC(=O)C(C)(C)C)c1
inactive: growth inhibition [1] -17.4% | growth inhibition [2] -14.3% | viability increase [3] 0.9% | viability [4] 98.7% | viability [5] 98.8% | inhibition [6] -0.725% | RAM network inhibition [7] 1.87%

CCCCCn1c(NC2CCCCC2)nc2c1c(=O)[nH]c(=O)n2C
inactive: growth inhibition [1] -15.8% | growth inhibition [2] -18.2% | viability increase [3] -3.48% | viability [4] 83.3% | viability [5] 86.1% | inhibition [6] 1.53% | RAM network inhibition [7] -0.84%

COc1ccc(-c2csc(N3CCN(C(=O)c4ccco4)CC3)n2)cc1
inactive: growth inhibition [1] -13% | growth inhibition [2] 19% | viability increase [3] 2.74% | viability [4] 98.5% | viability [5] 85.1% | inhibition [6] 0.95% | RAM network inhibition [7] 2.04%

O=C1c2ccccc2S(=O)(=O)N1CC(O)COc1ccc(Br)cc1 (configuration not stated)
inactive: growth inhibition [1] -2.32% | growth inhibition [2] 5.18% | viability increase [3] -0.35% | viability [4] 106% | viability [5] 97.4% | inhibition [6] 1.39% | RAM network inhibition [7] 2.2%

CCCCCOC(=O)c1[nH]c2c(c1C)C(=O)CC(c1ccco1)C2 (configuration not stated)
inactive: growth inhibition [1] -15% | growth inhibition [2] -3.28% | viability increase [3] -5.25% | inhibition [6] 0.18% | RAM network inhibition [7] -0.31%
active: viability [4] 14.5% | viability [5] 16.3%

COC1CCCCC1NS(=O)(=O)c1ccc(Cl)cc1 (configuration not stated)
inactive: growth inhibition [1] 1.43% | growth inhibition [2] 2.45% | viability increase [3] -1.67% | viability [4] 93.3% | viability [5] 99.6% | inhibition [6] -0.11% | RAM network inhibition [7] -1.18%

CC(=O)c1ccc(OCC(O)CN2CCOCC2)cc1 (configuration not stated)
inactive: growth inhibition [1] -11.4% | growth inhibition [2] 10.1% | viability increase [3] 0.28% | viability [4] 103% | viability [5] 90.7% | inhibition [6] 2.42% | RAM network inhibition [7] 0.84%

Cc1ccc(C)c(N2CCN(c3ncnc4c3cnn4-c3ccccc3)CC2)c1
inactive: growth inhibition [1] -11.6% | growth inhibition [2] -18.3% | viability increase [3] 2.4% | viability [4] 72.5% | viability [5] 68.6% | inhibition [6] 3.82% | RAM network inhibition [7] 7.43%

CCOCCOC(=O)C1=C(C)NC2=C(C(=O)CC(c3cccs3)C2)C1c1ccsc1 (configuration not stated)
inactive: growth inhibition [1] -1.18% | growth inhibition [2] 2.17% | viability increase [3] -1.94% | viability [4] 93.5% | viability [5] 89.2% | inhibition [6] 2.27% | RAM network inhibition [7] 6.89%

CCc1nnc(NC(=O)CCC(=O)O)s1
inactive: growth inhibition [1] -7.04% | growth inhibition [2] -5.46% | viability increase [3] 0.56% | viability [4] 98.3% | viability [5] 96.3% | inhibition [6] 0.815% | RAM network inhibition [7] 2.03%

Cc1ccc(C)c(S(=O)(=O)Nc2ccc(O)cc2)c1
inactive: growth inhibition [1] -9.59% | growth inhibition [2] 11.7% | viability increase [3] -2.63% | viability [4] 101% | viability [5] 97% | inhibition [6] 1.44% | RAM network inhibition [7] 2.77%

O=C(Cn1c(=O)[nH]c2ccsc2c1=O)NC1CCCCC1
inactive: growth inhibition [1] -3.32% | growth inhibition [2] -5.46% | viability increase [3] 0.65% | viability [4] 94.9% | viability [5] 93.9% | inhibition [6] 1.41% | RAM network inhibition [7] -1.43%

CCOC(=O)c1c(C)n(C)c2ccc(OCC(O)CN(CC)CC)cc12 (configuration not stated)
inactive: growth inhibition [1] -9.63% | growth inhibition [2] -1.99% | viability increase [3] -4.23% | viability [4] 77.6% | viability [5] 81.5% | inhibition [6] 1.71% | RAM network inhibition [7] -0.57%

COc1ccc(OC)c(Nc2cc(C)nc3nc(C)nn23)c1
inactive: growth inhibition [1] 0.505% | growth inhibition [2] -0.375% | viability increase [3] -5.35% | viability [4] 65.5% | viability [5] 57.4% | inhibition [6] 1.67% | RAM network inhibition [7] 5.24%

COC(=O)CN1C(=O)CC(C)(C)Sc2ccccc21
inactive: growth inhibition [1] -16.9% | growth inhibition [2] -27.1% | viability increase [3] 1.77% | viability [4] 103% | viability [5] 101% | inhibition [6] 2.17% | RAM network inhibition [7] 2.53%

CCCN(CCC)S(=O)(=O)c1cc(Br)cc2c1N(C(=O)CC)CC2
inactive: growth inhibition [1] -8.33% | growth inhibition [2] -21.3% | viability increase [3] -4.77% | viability [4] 65.9% | viability [5] 69.7% | inhibition [6] 0.885% | RAM network inhibition [7] 4.71%

O=C(c1cc2ccccn2n1)N1CCCC1
inactive: growth inhibition [1] -5.76% | growth inhibition [2] -2.7% | viability increase [3] -1.17% | viability [4] 103% | viability [5] 100% | inhibition [6] 1.79% | RAM network inhibition [7] 6.63%

Cc1cccc(NC(=O)C2CCCN2S(=O)(=O)c2cccc3cccnc23)c1 (configuration not stated)
inactive: growth inhibition [1] -13% | growth inhibition [2] -6.59% | viability increase [3] -3.17% | viability [4] 85.3% | viability [5] 84% | inhibition [6] 0.065% | RAM network inhibition [7] 1.73%

COc1ccc(S(=O)(=O)NCCN2CCOCC2)c2ccccc12
inactive: growth inhibition [1] -1.53% | growth inhibition [2] -2.08% | viability increase [3] -1.32% | viability [4] 101% | viability [5] 95.1% | inhibition [6] -0.495% | RAM network inhibition [7] 1.53%

Cn1nc(CC(=O)NC2CCCCCC2)c2ccccc2c1=O
inactive: growth inhibition [1] 3.21% | growth inhibition [2] 6.03% | viability increase [3] -2.58% | viability [4] 62.4% | viability [5] 76.4% | inhibition [6] 0.825% | RAM network inhibition [7] 1.38%

COc1cc2c(cc1OC)C1=C(C#N)CN(CC(=O)O)CN1CC2
inactive: growth inhibition [1] -0.125% | growth inhibition [2] 11.3% | viability increase [3] -4.43% | viability [4] 106% | viability [5] 96% | inhibition [6] 1.7% | RAM network inhibition [7] 1.9%

CCCCCC(C)n1[nH]c(=O)c2c(C)cc(C)nc21 (configuration not stated)
inactive: growth inhibition [1] -6.7% | growth inhibition [2] 17.6% | viability increase [3] -3.27% | viability [4] 97.6% | viability [5] 96.2% | inhibition [6] 0.47% | RAM network inhibition [7] 0.57%
